Reference: ChEMBL document CHEMBL1833876 (J Med Chem, 2011)
Activity calls are given as the source filed them. The rule behind the calls is not given here.

What was measured:
[1] = molecular target: T1, Proton-coupled folate transporter (Homo sapiens) (UniProt Q96NT5); assay: Inhibition of human PCFT-mediated [3H]MTX uptake ectopically expressed in chinese hamster R2 cells at 10 uM at pH 5.5 to 7.2; assay type: cell-based
T1 sequence (whole entry): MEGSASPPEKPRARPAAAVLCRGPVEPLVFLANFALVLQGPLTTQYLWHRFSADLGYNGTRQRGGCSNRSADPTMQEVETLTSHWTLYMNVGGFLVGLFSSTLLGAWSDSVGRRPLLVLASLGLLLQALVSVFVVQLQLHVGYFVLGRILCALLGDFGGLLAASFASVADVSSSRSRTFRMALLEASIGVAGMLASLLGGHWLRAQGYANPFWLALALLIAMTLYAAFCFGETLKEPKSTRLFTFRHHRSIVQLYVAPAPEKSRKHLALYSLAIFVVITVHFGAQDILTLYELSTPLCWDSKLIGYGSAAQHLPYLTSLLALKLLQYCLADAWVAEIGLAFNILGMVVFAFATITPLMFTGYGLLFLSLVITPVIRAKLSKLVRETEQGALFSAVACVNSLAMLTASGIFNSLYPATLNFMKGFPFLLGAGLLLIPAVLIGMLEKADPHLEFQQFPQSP

R2 [2] = assay: Antiproliferative activity against chinese hamster R2 cells expressing human PCFT assessed as reduction of viable cells after 96 hrs; assay type: functional, cell-based; conditions: Cricetulus griseus, R2, 96 h
[3] = molecular target: T2, Reduced folate transporter (Homo sapiens) (UniProt P41440); assay: Inhibition of human RFC-mediated [3H]MTX uptake in chinese hamster PC43-10 cells at 10 uM after 2 mins relative to control; assay type: cell-based
T2 sequence (whole entry): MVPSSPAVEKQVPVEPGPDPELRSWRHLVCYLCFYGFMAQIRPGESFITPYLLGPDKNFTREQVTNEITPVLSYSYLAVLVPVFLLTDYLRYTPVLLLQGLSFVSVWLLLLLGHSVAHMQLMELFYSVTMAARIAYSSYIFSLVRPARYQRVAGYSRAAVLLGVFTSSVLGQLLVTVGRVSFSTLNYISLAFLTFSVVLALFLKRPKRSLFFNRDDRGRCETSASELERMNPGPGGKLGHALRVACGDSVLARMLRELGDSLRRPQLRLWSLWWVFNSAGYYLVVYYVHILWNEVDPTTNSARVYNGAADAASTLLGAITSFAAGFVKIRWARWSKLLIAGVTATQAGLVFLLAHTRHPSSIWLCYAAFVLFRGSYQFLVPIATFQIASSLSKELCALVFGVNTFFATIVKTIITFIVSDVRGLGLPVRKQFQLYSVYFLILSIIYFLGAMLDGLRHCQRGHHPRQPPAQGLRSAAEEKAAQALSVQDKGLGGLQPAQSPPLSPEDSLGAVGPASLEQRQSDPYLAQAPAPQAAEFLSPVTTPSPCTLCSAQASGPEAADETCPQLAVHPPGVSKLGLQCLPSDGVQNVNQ
Method in brief: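 PC43-10 (hRFC) cells were suspended in Hank's balanced salts. […] Results were expressed per mg protein, and percent inhibition was taken versus control uptake.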

R2 [4] = assay: Antiproliferative activity against chinese hamster R2 cells assessed as reduction of viable cells after 96 hrs; conditions: Cricetulus griseus, R2, 96 h
[5] = Antiproliferative activity against chinese hamster R2(VC) cells assessed as reduction of viable cells after 96 hrs; conditions: Cricetulus griseus
[6] = molecular target: Folate receptor beta (Homo sapiens) (UniProt P14207); assay: Displacement of [3H]-folic acid from human FRbeta expressed in chinese hamster D4 cells after 15 mins; assay type: cell-based
[7] = Antiproliferative activity against chinese hamster PC43-10 expressing human RFC assessed as reduction of viable cells after 96 hrs; assay type: functional; conditions: Cricetulus griseus, PC43-10, 96 h
[8] = Antiproliferative activity against chinese hamster RT16 cells expressing human FRalpha assessed as reduction of viable cells after 96 hrs; assay type: functional, cell-based; conditions: Cricetulus griseus, RT16, 96 h
[9] = Antiproliferative activity against chinese hamster RT16 cells expressing human FRalpha assessed as reduction of viable cells after 96 hrs in the presence of 200 nM folic acid; assay type: functional, cell-based; conditions: Cricetulus griseus, RT16, 96 h
Method in brief: (§1)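 Same 96 h CellTiter-blue proliferation set-up in folate-free RPMI/10% dFBS with 2 nM leucovorin. Run in parallel incubations that included 200 nM folic acid alongside the antifolate, to establish FR-dependent uptake.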

[10] = Antiproliferative activity against chinese hamster D4 cells expressing human FRbeta assessed as reduction of viable cells after 96 hrs; assay type: functional, cell-based; conditions: Cricetulus griseus, D4, 96 h
[11] = Antiproliferative activity against chinese hamster D4 cells expressing human FRbeta assessed as reduction of viable cells after 96 hrs in the presence of 200 nM folic acid; assay type: functional, cell-based; conditions: Cricetulus griseus, D4, 96 h; method in brief: as §1
KB [12] = assay: Antiproliferative activity against human KB cells expressing human RFC, FRalpha and PCFT assessed as reduction of viable cells after 96 hrs; assay type: functional, cell-based
KB [13] = assay: Antiproliferative activity against human KB cells expressing human RFC, FRalpha and PCFT assessed as reduction of viable cells after 96 hrs in the presence of 200 nM folic acid; assay type: functional, cell-based; method in brief: as §1
IGROV-1 [14] = assay: Antiproliferative activity against human IGROV1 cells expressing human RFC, FRalpha and PCFT assessed as reduction of viable cells after 96 hrs; assay type: functional, cell-based; conditions: IGROV-1, 96 h
IGROV-1 [15] = assay: Antiproliferative activity against human IGROV1 cells expressing human RFC, FRalpha and PCFT assessed as reduction of viable cells after 96 hrs in the presence of 200 nM folic acid; assay type: functional, cell-based; conditions: IGROV-1, 96 h; method in brief: as §1
[16] = molecular target: Folate receptor alpha (Homo sapiens) (UniProt P15328); assay: Displacement of [3H]-folic acid from human FRaplha expressed in chinese hamster RT16 cells after 15 mins; assay type: cell-based
[17] = molecular target: T1, Proton-coupled folate transporter (Homo sapiens); assay: Induction of current in human PCFT expressed in xenopus oocyte at 5 uM at holding potential -90 mV by voltage clamp assay
[18] = molecular target: T1, Proton-coupled folate transporter (Homo sapiens); assay: Inhibition of human PCFT-mediated [3H]MTX uptake expressed in chinese hamster R2 cells at pH 5.5 by dixon plot analysis relative to PMX; assay type: cell-based; conditions: concentration not given here
[19] = molecular target: T1, Proton-coupled folate transporter (Homo sapiens); assay: Inhibition of human PCFT-mediated [3H]MTX uptake expressed in chinese hamster R2 cells at pH 6.8 […] relative to PMX; assay type: cell-based; conditions: concentration not given here
R2 [20] = assay: Decrease in intracellular ATP concentration in chinese hamster R2 cells expressing human PCFT at 1 uM after 24 hrs by HPLC relative to control at pH 6.8; assay type: functional, Cricetulus griseus; parameters: scale not given: the % may be the effect or the level left
Method in brief: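 R2/hPCFT4 CHO cells seeded in folate-free RPMI 1640 with 10% dialysed FBS and 25 nM leucovorin (pH 7.2). After 24 h, switched to the same medium buffered to pH 6.8 with 25 mM PIPES/25 mM HEPES. Drug at 1 µM, or vehicle (0.5% DMSO or H2O), for 24 h. Nucleotides extracted; ATP quantified by HPLC against vehicle control.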

IGROV-1 [21] = assay: Antitumor activity against human IGROV1 cells expressing human RFC, FRalpha and PCFT xenografted in SCID mouse assessed as log cell kill at 180 mg/kg, iv administered on days 3, 7, 11, 15, and 19 postimplantation; assay type: functional
Method in brief: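 Female ICR SCID mice, 10 weeks old, on a folate-deficient diet from 24 days before implant. Bilateral subcutaneous IGROV1 tumour fragments (30–60 mg, by trocar); mice pooled, then randomised. IV dosing on days 3, 7, 11, 15 and 19. Mice weighed daily; tumours measured by caliper 2–3 times weekly; mice sacrificed at 1500 mg tumour burden. Weight-loss nadir and recovery recorded.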

R2 [22] = assay: Inhibition of GARFTase in chinese hamster R2 cells expressing human PCFT assessed as incorporation of [14C]glycine into [14C]formyl GAR in the presence of 4 uM azaserine; assay type: cell-based; conditions: Cricetulus griseus
R2 [23] = assay: Antiproliferative activity against chinese hamster R2 cells expressing human PCFT assessed as growth inhibition at <50 nM in the presence of 10 uM thymidine; assay type: functional, cell-based; conditions: Cricetulus griseus
Method in brief: (§2)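 R2/hPCFT4 cells were grown in folate-free RPMI with 25 nM leucovorin and 10% dFBS and exposed to antifolate for up to 96 h. Rescue co-incubations used thymidine (10 µM), adenosine (60 µM) and AICA (320 µM), alone or combined. Viability was read by CellTiter-blue.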

R2 [24] = assay: Antiproliferative activity against chinese hamster R2 cells expressing human PCFT assessed as growth inhibition in the presence of 10 uM thymidine and 320 uM AICA; assay type: functional, cell-based; conditions: Cricetulus griseus; method in brief: as §2
R2 [25] = assay: Antiproliferative activity against chinese hamster R2 cells expressing human PCFT assessed as growth inhibition in the presence of 60 uM adenosine; assay type: functional, cell-based; conditions: Cricetulus griseus; method in brief: as §2
R2 [26] = assay: Antiproliferative activity against chinese hamster R2 cells expressing human PCFT assessed as growth inhibition in the presence of 60 uM adenosine and 10 uM thymidine; assay type: functional, cell-based; conditions: Cricetulus griseus; method in brief: as §2

Folate receptor alpha (Homo sapiens), sequence (P15328 25-234 limits assumed): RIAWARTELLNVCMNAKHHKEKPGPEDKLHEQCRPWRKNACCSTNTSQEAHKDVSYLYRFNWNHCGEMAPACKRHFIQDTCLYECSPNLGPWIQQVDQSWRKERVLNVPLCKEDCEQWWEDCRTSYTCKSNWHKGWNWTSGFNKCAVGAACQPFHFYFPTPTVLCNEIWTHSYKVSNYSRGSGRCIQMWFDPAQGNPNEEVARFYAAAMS
Folate receptor beta (Homo sapiens), sequence (P14207 17-230 limits assumed): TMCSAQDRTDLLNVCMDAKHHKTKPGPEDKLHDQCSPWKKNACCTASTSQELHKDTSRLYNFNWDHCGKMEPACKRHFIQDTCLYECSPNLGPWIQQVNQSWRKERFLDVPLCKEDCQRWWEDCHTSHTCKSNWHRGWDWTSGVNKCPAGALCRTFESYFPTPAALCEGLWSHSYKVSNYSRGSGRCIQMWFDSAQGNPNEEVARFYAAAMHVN

inhibition [3]	IC50 (KB [13]) [nM]	SMILES	IC50 (R2 [2]) [nM]	IC50 (R2 [4]) [nM]	IC50 [5] [nM]	IC50 [7] [nM]	IC50 [9] [nM]	IC50 (IGROV-1 [15]) [nM]	Activity (R2 [20]) [%]	further results
Active		Nc1nc(N)c2nc(CNc3ccc(C(=O)N[C@@H](CCCNC(=O)c4ccccc4C(=O)O)C(=O)O)cc3)cnc2n1 [TALOTREXIN]	> 1000	> 1000	> 1000					inhibition [1]: inactive
Active		Nc1nc(=O)c2c([nH]1)NCC(CNc1ccc(C(=O)N[C@@H](CCC(=O)O)C(=O)O)cc1)N2C=O (mixture of isomers)								
Active	> 1000	Nc1nc2[nH]c(CCc3ccc(C(=O)N[C@@H](CCC(=O)O)C(=O)O)s3)cc2c(=O)[nH]1	135	> 1000	> 1000	> 1000	> 1000	> 1000		inhibition [6]: inactive; IC50 [8]: 38.9 nM; IC50 [10]: 6.58 nM; IC50 [11]: > 1000 nM; IC50 (KB [12]): 3.22 nM; IC50 (IGROV-1 [14]): 123 nM; inhibition [16]: inactive
		CN(Cc1cnc2nc(N)nc(N)c2n1)c1ccc(C(=O)N[C@@H](CCC(=O)O)C(=O)O)cc1 [METHOTREXATE]			> 1000					
Active		Cc1nc(=O)c2cc(CN(C)c3ccc(C(=O)N[C@@H](CCC(=O)O)C(=O)O)s3)ccc2[nH]1 [RALTITREXED]								
	> 1000	Nc1nc2[nH]c(Cc3ccc(C(=O)N[C@@H](CCC(=O)O)C(=O)O)s3)cc2c(=O)[nH]1	291	> 1000	> 1000	> 1000	> 1000	> 1000		IC50 [8]: 122 nM; IC50 (KB [12]): 41.9 nM; IC50 (IGROV-1 [14]): > 1000 nM
Active		Nc1nc2[nH]cc(CCc3ccc(C(=O)N[C@@H](CCC(=O)O)C(=O)O)cc3)c2c(=O)[nH]1 [PEMETREXED]							17	Activity (R2 [23]): inactive; Activity (R2 [24]): Active; Activity (R2 [25]): Active; Activity (R2 [26]): inactive; inhibition (R2 [22]): Active

SMILES	inhibition [3]	IC50 (KB [13]) [nM]	IC50 (R2 [2]) [nM]	IC50 (R2 [4]) [nM]	IC50 [5] [nM]	IC50 [7] [nM]	IC50 [9] [nM]	IC50 (IGROV-1 [15]) [nM]	Activity (R2 [20]) [%]	further results
Nc1nc2[nH]c(CCCCc3ccc(C(=O)N[C@@H](CCC(=O)O)C(=O)O)s3)cc2c(=O)[nH]1	Active	> 1000		> 1000	> 1000	> 1000	> 1000	> 1000	90	Activity [17]: Active; inhibition [1]: Active; inhibition [18]: 35%; inhibition [19]: 18%; IC50 [11]: > 1000 nM; LCK (IGROV-1 [21]): 2.3
Nc1nc2c(c(=O)[nH]1)C[C@@H](CCc1ccc(C(=O)N[C@@H](CCC(=O)O)C(=O)O)cc1)CN2 [LOMETREXOL]	Active		38		> 1000		> 188		76	inhibition (R2 [22]): Active
